Compound activity (PubChem BioAssay)
Shown are actives, neighbours in structure and some others; about 2.8% of the full set was active somewhere.
E-sel inducer: E-selectin induction on HUVECs; AID 686992; HUVEC E-selectin immunofluorescence imaging; normalized: neutral wells 0, TNF-alpha wells 100; 260,000 compounds, 0.37% hits; activation, % at 7.58 µM;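 active = mean E-selectin-positive cell signal at least 10% of the positive control, reached in at least 60% of replicates, without over 20% cell loss; inconclusive = no rule given, readout overlaps actives, possibly toxicity-flagged; inactive = the rest, including those meeting only one limit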
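Read-out basis: % PE-positive cells; Test system: HUVEC primary endothelial cells; Technique: immunofluorescence imaging; Dosing: single-point compound dose.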
SIRT5 block: inhibitors of human sirtuin-5 desuccinylase; Q9NXA8; inhibition, % at 15 µM; Purified SirT5, succinyl-peptide AMC, trypsin-coupled fluorescence; 330,000 compounds, 1.1% hits; in the data active = inhibition above about 15%; inconclusive = no clear call, values can overlap the other calls
Target sequence (Q9NXA8 whole entry, looked up): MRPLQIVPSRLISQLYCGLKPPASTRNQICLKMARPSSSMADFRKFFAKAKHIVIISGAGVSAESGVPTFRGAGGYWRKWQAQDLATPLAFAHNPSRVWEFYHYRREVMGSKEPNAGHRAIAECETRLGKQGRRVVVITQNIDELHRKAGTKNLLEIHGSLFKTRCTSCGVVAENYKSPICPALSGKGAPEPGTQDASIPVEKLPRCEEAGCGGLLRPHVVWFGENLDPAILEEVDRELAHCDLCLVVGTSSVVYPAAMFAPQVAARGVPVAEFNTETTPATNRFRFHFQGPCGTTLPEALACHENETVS
DENV2 CPE rescue: inhibitors of DENV2 cytopathic effect | DENV2-infected cells, cytopathic effect rescue, plate reader | CPE inhibition, % at 9.99 µM | 350,000 compounds, 1.7% hits | AID 651640; in the data active = CPE inhibition above about 20%, passing the limit was not always enough; inconclusive = no clear call, values can overlap the other calls; tested in BHK-21 cells
Hits are given with their value; - = inactive; ? = inconclusive; . = no result given.

SMILES	E-sel inducer	SIRT5 block	DENV2 CPE rescue
CCN(CC)CC(=O)N1CCCC(N2CCN(c3cccc(C(F)(F)F)c3)CC2)C1 (stereo not drawn)	.	-	30
C[C@@H]1CN([C@@H](C)CO)C(=O)c2cc(NC(=O)Nc3ccc(C(F)(F)F)cc3)ccc2O[C@@H]1CN(C)Cc1ccc(C(F)(F)F)cc1	-	-	-
CSc1ccc(C=NNc2ccc(S(=O)(=O)Nc3ccccc3C(=O)O)cc2[N+](=O)[O-])cc1	-	-	-
CCS(=O)(=O)N1CC(=O)N2[C@H](C1)[C@@H](c1ccc(C#CCC3CCCC3)cc1)[C@@H]2CO	-	-	-
CCCNC(=O)Nc1ccc2c(c1)OC[C@H](C)N(Cc1ccc(-c3ccccn3)cc1)C[C@@H](C)[C@H](OC)CN(C)C2=O	-	.	25
CC(C(=O)Nc1ccc(S(=O)(=O)N2CCOCC2)cc1)N1CCN(c2ccccn2)CC1 (stereo not drawn)	-	29	-
COc1ccc(CN(C)C(C)C(=O)Nc2ccc(S(=O)(=O)N3CCOCC3)cc2)c(OC)c1 (stereo not drawn)	-	17.1	-
CO[C@@H]1CN(C)C(=O)c2cc(NC(=O)C3CC3)ccc2OC[C@@H](C)N(Cc2ccc(F)cc2)C[C@H]1C	-	-	-
Clc1ccccc1CN1CCN(/N=C/C=C\c2ccco2)CC1	.	28	-
COc1ccc(NC(=O)Nc2ccc3c(c2)C(=O)N([C@@H](C)CO)C[C@H](C)[C@H](CN(C)C(=O)Nc2ccc(OC)cc2)OCCCC[C@H](C)O3)cc1	-	-	-
C[C@H](CO)N1C[C@H](C)[C@@H](CN(C)S(=O)(=O)c2ccccc2)Oc2ccc(NC(=O)Nc3cccc4ccccc34)cc2CC1=O	-	-	-
O=C(C[C@H]1C[C@@H]2c3cc(NC(=O)NC4CCCC4)ccc3O[C@@H]2[C@@H](CO)O1)NCc1ccc(Oc2ccccc2)cc1	-	-	-
COc1cccc(S(=O)(=O)N[C@@H]2C=C[C@H](CC(=O)NCc3ccc(F)cc3)O[C@H]2CO)c1	-	-	-
CCC(=O)N1CC2(CCN(Cc3ccncc3)CC2)c2c(n(C)c3cc(OC)ccc23)[C@H]1CO	-	.	-
CC(=O)NC[C@H]1[C@@H](c2ccc(C3=CCCC3)cc2)[C@@H](CO)N1C(=O)C1CC1	-	-	-
C[C@@H]1CCCCO[C@@H](CN(C)S(C)(=O)=O)[C@H](C)CN([C@@H](C)CO)C(=O)c2cc(NC(=O)Nc3ccc(C(F)(F)F)cc3)ccc2O1	-	-	56.6
O=C(N[C@H]1CC[C@@H](CCn2cc(-c3ccccc3)nn2)O[C@@H]1CO)c1cnccn1	-	-	-
CC(NC(=O)CSc1ncccn1)c1ccc2c(c1)OCO2 (stereo not drawn)	-	-	-
CN1C(=O)c2cc(NC(=O)c3cccs3)ccc2OC[C@@H]2O[C@H](CC(=O)N3CCCCC3)CC[C@@H]21	-	-	-
Cc1ccc(NC(=O)COC(=O)c2ccc([N+](=O)[O-])s2)c(C)c1	-	-	-
CC1(C(=O)NCc2ccccc2)CN(S(C)(=O)=O)CC(=O)N1Cc1ccc2c(c1)OCO2 (stereo not drawn)	-	-	-
Cc1ccccc1S(=O)(=O)NCC[C@H]1CC[C@@H](NC(=O)C2CCOCC2)[C@H](CO)O1	-	-	-
COc1ccccc1NC(=O)COC(=O)c1ccc([N+](=O)[O-])s1	-	23.1	-
C[C@H](CO)N1C[C@H](C)[C@H](CN(C)C(=O)Nc2ccccc2)Oc2c(NC(=O)C3CCOCC3)cccc2C1=O	-	-	-
O=C(C[C@H]1CC[C@H]2[C@@H](COC[C@H](O)CN2Cc2ccc(Oc3ccccc3)cc2)O1)N1CCCCC1	-	-	-
SMILES	E-sel inducer	SIRT5 block	DENV2 CPE rescue
COc1ccc(S(=O)(=O)Nc2ccc3c(c2)C(=O)N([C@H](C)CO)C[C@H](C)[C@@H](CN(C)C(=O)Nc2ccc(F)cc2)O3)cc1	-	-	-
CN(C)S(=O)(=O)c1cccc(C(=O)NCC2(N3CCOCC3)CCCCC2)c1	-	-	-
CC(C)(C)OC(=O)NCCCC[C@H](NC(=O)c1nc[nH]c1C(=O)NCC(=O)OCc1ccccc1)C(=O)OC(C)(C)C	.	24	-
C[C@@H](NC(=O)C[C@H]1CC[C@@H](NC(=O)c2cccnc2)[C@@H](CO)O1)c1ccccc1	-	-	-
Cc1nc(C(=O)NC2CCOCC2)sc1C1(C)CC(c2ccccc2)=NO1 (stereo not drawn)	-	.	-
O=C(Nc1cccc(S(=O)(=O)NC2=NCCC2)c1)c1ccccc1F	-	-	-
CNC[C@@H]1OCCCC[C@H](C)Oc2ccc(NS(=O)(=O)c3ccc(C)cc3)cc2C(=O)N([C@H](C)CO)C[C@H]1C	-	-	-
O=C(c1cnccn1)N1CC(=O)N2[C@H](CO)[C@@H](c3ccc(C4=CCCCC4)cc3)[C@@H]2C1	-	28.4	-
C[C@@H]1CN([C@@H](C)CO)C(=O)c2cc(NS(=O)(=O)c3ccc(F)cc3)ccc2O[C@H]1CN(C)C(=O)Nc1ccc(F)cc1	-	-	-
COc1ccc2c3c(n(C)c2c1)[C@H](CO)N(C(=O)c1cccnc1)CC31CCN(S(C)(=O)=O)CC1	-	.	-
C[C@@H]1CN([C@H](C)CO)C(=O)c2cc(NS(=O)(=O)c3ccccc3)ccc2O[C@@H](C)CCCCO[C@@H]1CN(C)C(=O)NC1CCCCC1	-	-	75
CC(C)NC(=O)N(C)C[C@H]1Oc2ncc(C#CC3CCCCC3)cc2C(=O)N([C@H](C)CO)C[C@H]1C	-	.	.
COc1ccccc1NS(=O)(=O)c1cccc(C(=O)NCC(c2ccccc2OC)N2CCCC2)c1 (stereo not drawn)	.	15.4	-
CCCN(C)C[C@H]1OCCCC[C@@H](C)Oc2ccc(NS(=O)(=O)c3cccs3)cc2C(=O)N([C@H](C)CO)C[C@@H]1C	-	-	-
CCCC(=O)Nc1ccc2c(c1)C(=O)N(C)C[C@H](OC)[C@H](C)CN(CC1CCCC1)[C@@H](C)CO2	-	-	-
Cc1cccc(-c2ccc(C3[C@@H]4CN(C(=O)C5CCCC5)C[C@H]3N4)cc2)c1 (stereo partly drawn)	-	-	-
O=S(=O)(NC[C@@H]1CC[C@H]2[C@H](CN2Cc2cccc(-c3ccccn3)c2)O1)c1ccccc1	.	18.0	-
CC(C)NC(=O)N(C)C[C@H]1Oc2c(NC(=O)CCCCCC(=O)Nc3ccccc3N)cccc2C(=O)N([C@H](C)CO)C[C@@H]1C	-	.	-
O=C(NCC[C@@H]1CC[C@@H](NC(=O)C2CCCC2)[C@@H](CO)O1)c1cc(Cl)cc(Cl)c1	-	-	21
Cc1ccc(-c2cnc3c(c2)C(=O)N([C@H](C)CO)C[C@@H](C)[C@@H](CN(C)C(=O)c2ccccc2)O3)cc1	-	-	68.4
CCCC1CC(CCc2ccccc2)OS(=O)(=O)N1 (stereo not drawn)	-	-	40
CC(C)C[C@H]1CNC(=O)C(=O)N1C[C@H](Cc1ccc(O)cc1)NC(=O)CC12CC3CC(CC(C3)C1)C2	-	-	-
COc1ccc2c3c([nH]c2c1)[C@H](CO)N(S(C)(=O)=O)CC31CCN(C(=O)c2ccncc2)CC1	-	-	-
Cc1ccc(NC(=O)CC(=O)Nc2ccc(C)c(C)c2)cc1C	-	-	-
C[C@@H]1CN([C@@H](C)CO)C(=O)c2cccc(NC(=O)c3ccc(-c4nccs4)cc3)c2O[C@@H]1CN(C)S(C)(=O)=O	-	-	24.0
CCc1ccc(N2CC(C(=O)OCC(=O)Nc3ccccc3C)CC2=O)cc1 (stereo not drawn)	.	-	-
COc1ccc(N(CC(=O)Nc2ccc(S(=O)(=O)N3CCOCC3)cc2)S(C)(=O)=O)cc1OC	-	-	-
